# KCNQ1 act: potentiators or activators of KCNQ1 channel, primary screen, cell-based, thallium flux, high-throughput | CHO-K1 KCNQ1, thallium flux FluxOR fluorescence; stronger effect = higher value | B-score at 10 µM | 310,000 compounds, 0.35% hits;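 active = fluorescence ratio B-score, a plate-corrected score, at least three library SD, with initial intensity B-score within 5 SD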
#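 Assay system: CHO-K1 cells stably expressing KCNQ1. Medium: assay buffer for compound exposure, DMSO matched across wells. Timing: 37 °C overnight plating, 90-min dark dye load, 20-min compound pretreatment. Signal: kinetic FluxOR fluorescence, 10 s baseline plus 110 s post-stimulus.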
# hERG protect: hERG rescue from dofetilide block, primary screen, cell-based, CHO-hERG, FluxOR thallium flux, dofetilide IC70. 310,000 compounds, 0.51% hits. activation (rescue from dofetilide block), less the hit threshold, % at 10 µM. Voltage-gated inwardly rectifying potassium channel KCNH2 (Homo sapiens), Q12809. dofetilide IC70 present. AID 1511, 2009;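 active = activation above the mean of controls blocked by dofetilide plus 5 SD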;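 also: thallium influx through hERG after potassium depolarization seen as dye fluorescence rise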
# Target sequence (Q12809 whole entry, looked up): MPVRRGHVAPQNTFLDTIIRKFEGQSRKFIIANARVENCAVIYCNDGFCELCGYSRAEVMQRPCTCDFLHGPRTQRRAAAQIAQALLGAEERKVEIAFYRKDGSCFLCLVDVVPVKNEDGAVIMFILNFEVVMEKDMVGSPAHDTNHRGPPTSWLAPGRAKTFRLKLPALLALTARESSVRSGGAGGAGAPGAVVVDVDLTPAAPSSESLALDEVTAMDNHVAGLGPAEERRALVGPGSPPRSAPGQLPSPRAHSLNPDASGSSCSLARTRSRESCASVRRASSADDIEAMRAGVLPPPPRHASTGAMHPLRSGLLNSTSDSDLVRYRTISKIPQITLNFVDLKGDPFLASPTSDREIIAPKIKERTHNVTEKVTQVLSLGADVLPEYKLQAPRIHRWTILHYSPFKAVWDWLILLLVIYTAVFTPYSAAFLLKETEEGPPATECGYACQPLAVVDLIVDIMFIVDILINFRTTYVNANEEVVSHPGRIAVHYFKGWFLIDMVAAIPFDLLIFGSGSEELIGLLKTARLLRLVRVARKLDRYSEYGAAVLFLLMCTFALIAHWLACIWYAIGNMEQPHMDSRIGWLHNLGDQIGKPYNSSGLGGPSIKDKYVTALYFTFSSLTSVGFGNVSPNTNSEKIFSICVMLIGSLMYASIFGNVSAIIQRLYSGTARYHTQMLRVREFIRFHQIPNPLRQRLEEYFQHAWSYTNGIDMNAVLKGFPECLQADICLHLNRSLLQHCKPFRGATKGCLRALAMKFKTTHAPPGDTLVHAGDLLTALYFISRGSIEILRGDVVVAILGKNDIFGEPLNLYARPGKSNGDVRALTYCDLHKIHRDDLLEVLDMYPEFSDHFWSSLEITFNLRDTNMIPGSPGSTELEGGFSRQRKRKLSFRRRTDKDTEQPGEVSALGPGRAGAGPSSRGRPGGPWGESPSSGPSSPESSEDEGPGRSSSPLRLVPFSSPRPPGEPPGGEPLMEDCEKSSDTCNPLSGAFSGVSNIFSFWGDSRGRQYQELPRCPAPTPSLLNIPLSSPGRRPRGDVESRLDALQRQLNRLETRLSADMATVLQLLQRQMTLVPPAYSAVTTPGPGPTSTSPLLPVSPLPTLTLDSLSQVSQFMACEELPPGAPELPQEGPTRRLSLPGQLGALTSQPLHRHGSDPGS
# KCNK3 inh: human KCNK3 channel inhibitors, primary screen, CHO cells, FluxOR thallium flux, B-score. AID 602410, 2012. FluxOR fluorescence; stronger effect = lower value. 340,000 compounds, 0.84% hits. B-score at 10 µM;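 active = B-score under library mean minus 4 SD, starting fluorescence ratio at most library mean plus 5 SD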;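 also: more negative B-score means stronger inhibition of thallium flux through KCNK3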
# KCNQ1 inh: inhibitors of human KCNQ1 channel, primary screen, cell-based, thallium flux, high-throughput. CHO-K1 KCNQ1, FluxOR thallium flux fluorescence; stronger effect = higher value. B-score at 10 µM. 310,000 compounds, 1.3% hits. AID 2642, 2010;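 active = compounds whose thallium flux B-score, printed positive for inhibition, exceeds three library SD while starting fluorescence stays within three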;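 also: channel opened by potassium depolarization with thallium stimulus after 20 min compound exposure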
# KCNK9 inh: KCNK9 potassium channel inhibitors, primary screen, HEK293 cells, thallium flux; 310,000 compounds, 1.2% hits; AID 488922, 2010; FluxOR thallium flux fluorescence; stronger effect = lower value; B-score at 10 µM; Potassium channel subfamily K member 9 (Homo sapiens), Q9NPC2;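 active = ratio B-score over 3 SD below the library mean, with starting fluorescence within 5 SD of its mean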;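 also: negative B-score means less thallium flux so channel inhibition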
# Kir21 block: inhibitors of mouse Kir2.1 inward-rectifier potassium channel; AID 1672, 2009; Inward rectifier potassium channel 2 (Mus musculus), P35561; HEK293-Kir2.1, FluxOR thallium flux fluorescence; stronger effect = lower value; 310,000 compounds, 0.85% hits; B-score at 10 µM;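 active = fluorescence ratio B-score at or below minus 3 SD of library scores, with starting-brightness B-score within 2 SD, cut at about -4.2 in these data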;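 also: channel flux triggered by added potassium and thallium sulfate stimulus; B-score of peak minus minimum fluorescence over baseline after thallium stimulus; more negative B-score means stronger Kir2.1 block with less thallium influx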
# Numbers without * were called inactive; i = inactive; . = no result shown. This is a sample that favours compounds with a hit; in the whole collection about 3.7% have one here.
SMILES,KCNQ1 act,hERG protect,KCNK3 inh,KCNQ1 inh,KCNK9 inh,Kir21 block
O=[N+]([O-])c1ccc(N/N=C/C=C/c2ccco2)cc1,i,-6.2,i,i,-7.18*,0.48
O=C(O)c1cc(Cl)c2ccccc2c1O,i,-13.0,i,6*,i,1.82
Cc1ccc(-c2cn(-c3ccccc3)c3[n+]2CCCS3)cc1,i,-20.0,i,i,i,1.89
CCOC(=O)c1c(C)[nH]c(C(=O)CN(C)CC(=O)Nc2ccccc2Cl)c1C,.,.,-11*,.,.,.
Cc1cccc(-c2nnc(-c3ccc4ccccc4c3)o2)c1,.,.,-9.2*,.,.,.
CN1CC(c2ccccn2)C2(SC(=S)N(Cc3ccccc3)C2=O)C12C(=O)Nc1ccccc12 (centres undefined),i,-10.7,i,6*,i,-0.39
Cc1cc(Cl)ccc1OCC(=O)NNC(=O)C1CCCO1 (centres undefined),26*,-4.8,i,i,i,-2.16
CCCCn1nnc(NC(=O)C(c2ccccc2)c2ccccc2)n1,i,-21.9,i,i,i,-1.6
CCOc1ccc(NC(=S)NC(=O)c2ccco2)cc1,12*,6.1*,i,i,i,0.03
CN(CCCN1c2ccccc2CCc2ccccc21)CC(=O)c1ccc(Cl)cc1,i,-10.1,.,i,i,-1.31
CCC(=O)Nc1cccc(NC(=O)c2ccc(C)c([N+](=O)[O-])c2)c1,i,-21.8,i,i,i,-1.25
NC(=O)c1cc([N+](=O)[O-])ccc1N1CCN(Cc2ccccc2)CC1,i,-3.4,i,i,i,-0.24
Cc1ccc(OC(C)C(=O)N2CCCc3ccccc32)cc1 (centres undefined),i,-9.8,i,i,i,-5.48*
O=C(Oc1c(-c2ccccc2)c(=O)n2c3c(cccc13)CC2)c1ccccc1,i,-11.3,i,i,i,-1.56
Cc1cc(C(=O)COC(=O)c2ccc(O)cc2O)c(C)n1C(C)C,.,.,i,.,.,.
CCOc1ccc(NC(=O)CN(c2ccc([N+](=O)[O-])cc2)S(=O)(=O)c2ccccc2)cc1,i,-9.5,i,6*,i,0.01
O=C1c2[nH]nc(-c3ccccc3O)c2C(c2ccc(F)cc2)N1Cc1ccco1 (centres undefined),i,-21.0,i,6*,i,-0.32
CCN(CC)C(=O)c1nc[nH]c1C(=O)O[C@@H](C)c1ccccc1,.,.,i,.,.,.
Cc1c(OCC(=O)NC2CC(C)(C)NC(C)(C)C2)ccc2c3c(c(=O)oc12)CCC3,i,-8.0,i,i,i,-4.61*
O=C1CN(C(=O)CCCc2c[nH]c3ccccc23)c2ccccc2N1,i,-8.3,i,i,i,-5.71*
CN1CCN(NC(=O)c2cc(-c3ccccn3)nc3ccccc23)CC1,i,-3.8,i,i,i,0.65
CCOC(=O)C[C@H]1c2ccccc2S(=O)(=O)N1Cc1cccc(C(F)(F)F)c1,i,-9.3,i,i,i,-4.49*
Cc1ccc(C(=O)NC(=S)N(C)C2CCCCC2)cc1Br,16*,1.8,i,i,i,-0.29
COc1cc(-c2csc(CCn3nc(C)cc3C)n2)cc(OC)c1OC,i,-12.5,i,i,-6.75*,1.53
CC(=O)Oc1ccc(C(=O)Nc2ccc(C3(C#N)CCCC3)cc2)cc1,i,-1.4,i,i,i,-0.94
SMILES,KCNQ1 act,hERG protect,KCNK3 inh,KCNQ1 inh,KCNK9 inh,Kir21 block
NNC(=O)CCCCCCCCCCOCCCCO,i,-6.2,i,i,i,1.25
COc1cccc(N2CCN(c3ncnc4c3[nH]c3ccc(F)cc34)CC2C)c1 (centres undefined),i,-37.5,-13.3*,13*,i,-0.76
O=C(O)/C=C/C(=O)Nc1ccc(OC(F)(F)F)cc1,i,-1.8,i,i,i,0.03
CCOc1cc(N2CCOCC2)c(OCC)cc1NC(=O)CN1C(=O)C2CC=CCC2C1=O (centres undefined),i,7.2*,i,i,i,1.72
COc1ccc(CCN2C(=O)c3cccc4cccc(c34)C2=O)cc1OC,i,-8.0,i,i,i,-0.03
CCOc1cc(/C=C2\COc3ccccc3C2=O)ccc1OCC(=O)N(C)C,i,-11.7,i,i,i,-4.35*
C1CN(CC2COC(CN3CCOCC3)CO2)CCO1 (centres undefined),.,.,i,.,.,.
Cc1ccc(S(=O)(=O)N(C)C)cc1NC(=S)NC(C)CCCC(C)C (centres undefined),i,6.6*,i,i,i,0.34
CSCCC(NC(=O)c1ccc(Cl)cc1Cl)C(=O)NCC(c1cccs1)N(C)C (centres undefined),.,.,i,.,.,.
N#C/C(=C\c1ccc(N2CCOCC2)o1)C(=O)NC1CCCCC1,i,-25.9,i,9*,i,-6.58
CC(=O)N1c2ccc(S(=O)(=O)N3CCC(C(=O)NCCc4ccc(Cl)cc4)CC3)cc2CC1C (centres undefined),i,-2.1,i,i,i,-1.9
O=c1ccc(-c2nc3ccccc3n2Cc2ccc(Cl)cc2)c[nH]1,10*,-11.8,i,i,i,-0.08
Nc1c(Cl)ncnc1NCCc1ccc(O)cc1,i,-12.7,i,i,i,-0.55
CC(C)(C)n1nnnc1C(c1ccncc1)N1CCN(c2ccc(O)cc2)CC1 (centres undefined),i,-6.6,i,i,i,1.09
Cc1ccc(S(=O)(=O)Nc2ccc(O)c3ccccc23)c(C)c1,i,9.0*,i,i,i,-3.06
Cc1sc2ncn(CC(=O)Nc3cccc(S(N)(=O)=O)c3)c(=O)c2c1-c1ccccc1,i,-11.1,i,i,i,3.88
COC(=O)c1sc(NC(=S)NNC(=O)c2c(Br)c(C)nn2C)c(C(=O)OC)c1C,i,-11.5,i,6*,i,0.46
